According to ChEMBL document CHEMBL3877264, “Quinolidene-rhodanine conjugates: Facile synthesis and biological evaluation” (Eur J Med Chem, 2017):
≈ marks a conversion by molar mass, not a printed value.

How the values were obtained:
[1] = Selectivity index, ratio of GI50 for human HeLa cells to MIC for Mycobacterium tuberculosis H37Ra ATCC 25177 at dormant stage; assay type: toxicity, cell-based; conditions: read-out: Selectivity Index
Procedure, shortened: (§1)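 SI is the cell-line GI50 divided by the dormant-stage mycobacterial MIC. […] THP-1 macrophages were PMA-differentiated for 24 h.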

[2] = test system: Mycobacterium tuberculosis; assay: Growth inhibition of Mycobacterium bovis BCG ATCC 35743 at dormant stage measured after 12 days by nitrate reductase dye based two fold dilution method; assay type: functional; conditions: BCG str. ATCC 35743, 288 h
Procedure, shortened: (§2)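 M. bovis BCG was grown in Dubos medium and assayed in Mycobacterium pheli minimal medium (pH 6.6), with compounds from DMSO stocks. Incubation lasted 8 days for active and 12 days for dormant cultures. Viability was read by nitrate reductase at 540 nm against cell-free blanks, with vehicle set as 100% growth. Primary screen was at 30, 10 and 3 µg/ml, in triplicate, mean ± SD. MIC was taken from dose-response curves.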

[3] = test system: Mycobacterium tuberculosis; assay: Growth inhibition of Mycobacterium bovis BCG ATCC 35743 at active stage measured after 8 days by nitrate reductase dye based two fold dilution method; assay type: functional; conditions: BCG str. ATCC 35743, 192 h; procedure, shortened: as §2
[4] = Selectivity index, ratio of GI50 for […]-differentiated human THP1 cells to MIC for Mycobacterium tuberculosis H37Ra ATCC 25177 at dormant stage; assay type: toxicity, cell-based, THP-1; conditions: read-out: Selectivity Index; procedure, shortened: as §1
[5] = Selectivity index, ratio of GI50 for human A549 cells to MIC for Mycobacterium tuberculosis H37Ra ATCC 25177 at dormant stage; assay type: toxicity, cell-based; conditions: read-out: Selectivity Index; procedure, shortened: as §1
[6] = Selectivity index, ratio of GI50 for human PANC1 cells to MIC for Mycobacterium tuberculosis H37Ra ATCC 25177 at dormant stage; assay type: toxicity, cell-based, PANC-1; conditions: read-out: Selectivity Index; procedure, shortened: as §1
[7] = test system: Mycobacterium tuberculosis; assay: Growth inhibition of Mycobacterium tuberculosis H37Ra ATCC 25177 at dormant stage measured after 12 days by XTT dye based two fold dilution method; assay type: functional; conditions: H37Ra ATCC 25177, 288 h
Procedure, shortened: (§3)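 MTB H37Ra was grown in Dubos medium, then exposed in Mycobacterium pheli minimal medium (pH 6.6) to compounds dissolved in DMSO. The assay ended on day 8 (active) or day 12 (dormant). Viable cells were measured by XTT reduction menadione assay at 470 nm, blank-corrected, relative to vehicle control. Triplicates were expressed as mean ± SD. MIC came from dose-response curves.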

[8] = Selectivity index, ratio of GI50 for human THP1 cells to MIC for Mycobacterium tuberculosis H37Ra ATCC 25177 at dormant stage; assay type: toxicity, cell-based, THP-1; conditions: read-out: Selectivity Index; procedure, shortened: as §1
[9] = Selectivity index, ratio of GI50 for HUVEC to MIC for Mycobacterium tuberculosis H37Ra ATCC 25177 at dormant stage
[10] = test system: Mycobacterium tuberculosis; assay: Growth inhibition of Mycobacterium tuberculosis H37Ra ATCC 25177 at active stage measured after 8 days by XTT dye based two fold dilution method; assay type: functional; conditions: H37Ra ATCC 25177, 192 h; procedure, shortened: as §3
[11] = Selectivity index, ratio of GI50 for HUVEC to MIC for Mycobacterium bovis BCG ATCC 35743 at dormant stage; conditions: pooled result: one value given for 6 cell lines, strains, targets or settings; procedure, shortened: as §1

Compound `CO[C@H]1/C=C/O[C@@]2(C)Oc3c(C)c(O)c4c(O)c(c(/C=N/N5CCN(C)CC5)c(O)c4c3C2=O)NC(=O)/C(C)=C\C=C\[C@H](C)[C@H](O)[C@@H](C)[C@@H](O)[C@@H](C)[C@H](OC(C)=O)[C@@H]1C` [RIFAMPIN] has a selectivity ratio [1] of 2500, an IC50 [2] of 0.0043 µg/mL (≈ 0.00523 µM) and an IC90 [2] of 0.0173 µg/mL (≈ 0.021 µM). It also gave an IC90 [3] of 0.0151 µg/mL (≈ 0.0183 µM), a selectivity ratio [4] of 2500 and a selectivity ratio [5] of 2500. It also gave a selectivity ratio [6] of 2500, an IC50 [7] of 0.0019 µg/mL (≈ 0.00231 µM) and an IC90 [7] of 0.02 µg/mL (≈ 0.0243 µM). The selectivity ratio [8] was 2500, the “Selectivity Index” value [9] was 2500 and the IC50 [10] was 0.0021 µg/mL (≈ 0.00255 µM). The IC90 [10] was 0.028 µg/mL (≈ 0.034 µM) and the “Selectivity Index” value [11] was 2500.
